Reference: ChEMBL document CHEMBL1157816, “Action of a pentacyclic triterpenoid, maslinic acid, against Toxoplasma gondii” (J Nat Prod, 2010)
pIC50: −log10 of the molar value. Activity calls are given as the source filed them. No cut-off for these calls is given here.

Key:
[1] = Toxicity in african green monkey Vero cells by alamar blue assay; assay type: cell-based; details: chlorocebus sabaeus, read-out: LD50 (the source's name)
Method in brief: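 Semiconfluent Vero cells (1 × 10^4/well; DMEM, 10% heat-inactivated FCS, 2 mM glutamine, penicillin/streptomycin) exposed to compound dilutions (3.9-500 µM series) with Alamar Blue for 24 h, 37 °C, 5% CO2. Controls are medium, AB and drug blanks, plus cells with DMSO. Percent AB reduction is read from absorbance at 570/600 nm against the DMSO control by the manufacturer's formula. LD50 reported as mean ± SEM.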

Toxoplasma gondii [2] = assay: Antimicrobial activity against Toxoplasma gondii RH tachyzoites assessed as inhibition of parasite gliding motility at 25 uM pretreated for 15 mins; assay type: functional
Method in brief: (§1)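 RH-strain tachyzoites (passaged in Balb/c mice and Vero cells, filter-purified) pretreated 15 min at 37 °C with compound at 50, 25 or 10 µM; DMSO at maximum solvent level as control. Slides coated with 0.1% poly-L-lysine in PBS pH 7.2. Fixed in 4% formaldehyde/0.02% glutaraldehyde, stained with anti-SAG-1 (P30) mAb 1/50 plus FITC anti-IgG 1/100; trail number and length scored by confocal microscopy.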

Toxoplasma gondii [3] = assay: Antimicrobial activity against Toxoplasma gondii RH tachyzoites assessed as inhibition of parasite gliding motility pretreated for 15 mins; assay type: functional; method in brief: as §1
Toxoplasma gondii [4] = assay: Antimicrobial activity against Toxoplasma gondii RH tachyzoites assessed as inhibition of parasite invasion of african green monkey Vero cells pretreated for 1 hr before cell infection measured 24 to 48 hrs post infection; assay type: functional
Method in brief: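 RH tachyzoites (mouse ascites, passaged in Vero cells, needle- and 5 µm filter-purified), 2.5 × 10^5 pretreated 1 h at 37 °C in medium with compound (250-15.6 µM) or DMSO control. They then infect semiconfluent Vero cells at 10 parasites/cell, 37 °C, 5% CO2. Medium is replaced. Slides are methanol-fixed and Diff-Quick stained at 24 and 48 h. Percent parasitised is scored by light microscopy in 500 cells/slide, three repeats, mean ± SEM, giving ID50.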

Toxoplasma gondii [5] = assay: Antimicrobial activity against Toxoplasma gondii RH tachyzoites assessed as inhibition of parasite gliding motility at 10 uM pretreated for 15 mins; assay type: functional; method in brief: as §1
Toxoplasma gondii [6] = assay: Cytopathic effect against Toxoplasma gondii RH extracellular tachyzoites infected in african green monkey Vero cells assessed as induction of morphological changes at 25 uM after 8 hrs by electron microscopy; assay type: functional, organism-based
Method in brief: (§2)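 Purified extracellular tachyzoites exposed to 25 µM compound for 4 or 8 h. Fixed in 2.5% glutaraldehyde in cacodylate buffer, postfixed 30 min in 1% buffered OsO4, dehydrated and embedded in Spurr resin. Ultrathin sections stained with 8% uranyl acetate then 0.2% lead citrate and examined by transmission electron microscopy.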

Toxoplasma gondii [7] = assay: Antimicrobial activity against Toxoplasma gondii RH tachyzoites assessed as inhibition of parasite invasion of african green monkey Vero cells pretreated for 1 hr before cell infection measured 48 hrs post infection; assay type: functional; details: read-out: ID50 (the source's name)
Method in brief: (§3)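 Purified RH tachyzoites (2.5 × 10^5) pretreated 1 h at 37 °C in medium with compound (250-15.6 µM) or DMSO control. They then infected semiconfluent Vero cells at 10 parasites/cell (37 °C, 5% CO2), after which medium was replaced. Slides fixed in methanol at 24 or 48 h and stained with Diff-Quick. Percentage parasitism from 500 cells per slide by light microscopy; three repeats; mean ± SEM; ID50 reported.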

Toxoplasma gondii [8] = assay: Cytopathic effect against Toxoplasma gondii RH extracellular tachyzoites infected in african green monkey Vero cells assessed as induction of morphological changes at 25 uM after 4 hrs by electron microscopy; assay type: functional, organism-based; method in brief: as §2
Vero [9] = assay: Inhibition of serine protease in excreted-secreted products fraction of Toxoplasma gondii RH tachyzoites infected in african green monkey Vero cells by SDS-PAGE and zymography; assay type: cell-based
Method in brief: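 Purified tachyzoites (6 × 10^7/100 µL DMEM without serum) pretreated 15 min at room temperature with compound at various concentrations. Micronemal secretion is induced at 37 °C with 200 mM ethanol, then the parasites are pelleted and secretion stopped on ice. The ESP fraction goes in nonreducing sample buffer onto 12% SDS-PAGE with 0.1% gelatin, run at 90 V, 4 °C. The gel gets 2.5% Triton X-100 for 60 min, then develops overnight at 37 °C (50 mM Tris-HCl, 10 mM CaCl2, pH 6.8). Coomassie stain.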

Toxoplasma gondii [10] = assay: Cytopathic effect against Toxoplasma gondii RH intracellular tachyzoites infected in african green monkey Vero cells assessed as induction of morphological changes at 25 uM by electron microscopy; assay type: functional, organism-based
Method in brief: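 Vero cultures infected 24 h, then treated with 25 µM compound for 8 h. Fixed in 2.5% glutaraldehyde in cacodylate buffer, scraped, postfixed 30 min in 1% OsO4 and embedded in Spurr resin. Sections stained with uranyl acetate and lead citrate and viewed by TEM.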

Vero [11] = assay: Inhibition of serine protease in excreted-secreted products fraction of […] secretion proteins of Toxoplasma gondii RH tachyzoites infected in african green monkey Vero cells by SDS-PAGE and zymography; assay type: cell-based
Method in brief: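 Tachyzoites (6 × 10^7 in 100 µL serum-free DMEM) pretreated 15 min at room temperature with compound at various concentrations. Micronemal secretion induced at 37 °C with 200 mM ethanol and stopped on ice after centrifugation. The ESP fraction was run in nonreducing 12% SDS-PAGE containing 0.1% gelatin at 90 V, 4 °C. Gel washed in 2.5% Triton X-100, developed overnight at 37 °C in Tris/CaCl2 pH 6.8 and Coomassie-stained; cleared bands read as activity.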

Toxoplasma gondii [12] = assay: Antimicrobial activity against Toxoplasma gondii RH tachyzoites assessed as inhibition of parasite invasion of african green monkey Vero cells pretreated for 1 hr before cell infection measured 24 hrs post infection; assay type: functional; details: read-out: ID50 (the source's name); method in brief: as §3
Toxoplasma gondii [13] = assay: Antimicrobial activity against Toxoplasma gondii RH tachyzoites assessed as inhibition of parasite gliding motility at 50 uM pretreated for 15 mins; assay type: functional; method in brief: as §1

Row | Structure (SMILES) | CC50 [1] [µM] | inhibition at 25 µM (Toxoplasma gondii [2]) [%] | inhibition (Toxoplasma gondii [3]) | inhibition (INH) (Toxoplasma gondii [3]) [%] | inhibition (Toxoplasma gondii [4]) | inhibition at 10 µM (Toxoplasma gondii [5]) [%] | inhibition (Toxoplasma gondii [6]) | pIC50 (Toxoplasma gondii [7]) | inhibition (Toxoplasma gondii [8]) | inhibition (Vero [9]) | inhibition (Toxoplasma gondii [10]) | inhibition (Vero [11]) | pIC50 (Toxoplasma gondii [12]) | inhibition at 50 µM (Toxoplasma gondii [13]) [%]
1 | NCCc1ccc(S(=O)(=O)F)cc1 | 36.9 | – | – | – | – | – | – | – | – | – | – | – | – | –
2 | CC1(C)CC[C@]2(C(=O)O)CC[C@]3(C)C(=CC[C@@H]4[C@@]5(C)C[C@@H](O)[C@H](O)C(C)(C)[C@@H]5CC[C@]43C)[C@@H]2C1 [MASLINIC ACID] | 237 | 59.7 | Dose-dependent effect | 100 | Dose-dependent effect | 58.8 | Active | 5.10 | Active | Dose-dependent effect | Active | Active | 4.34 | ≥ 100
3 | O=S(=O)(F)Cc1ccccc1 [PHENYLMETHYLSULFONYLFLUORIDE] | 133 | – | – | – | – | – | – | – | – | Dose-dependent effect | – | – | – | –
